# Assay results as given in paper PMC9055920 (RSC Advances, 2020).
# Like-named read-outs stand apart in the source and are kept apart here.
# How the values were obtained:
# [1] = tested on: α-glucosidase; conditions: cited from earlier work
# [2] = target: Saccharomyces cerevisiae α-glucosidase (Saccharomyces cerevisiae, UniProt P53341); experiment: α-Glucosidase enzyme activity; format: biochemical; conditions: at the concentration of 125 μmol L^−1
# [3] = target: T1, α-glucosidase (Saccharomyces cerevisiae, UniProt P53341); experiment: Fluorescence quenching and thermodynamic analysis; format: binding; conditions: for ΔH° enthalpy change / ΔS° entropy change: van't Hoff plot over 298, 304, 310 K
# [4] = target: T1, α-glucosidase; experiment: Kinetic analysis of inhibitory type; format: biochemical; conditions: Lineweaver–Burk plots
# [5] = target: T1, α-glucosidase; experiment: CD spectroscopy of secondary structure
# How it was run: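 Far-UV CD spectra (190–250 nm) were recorded for S. cerevisiae α-glucosidase held at 2 μmol L−1, with test flavonol added at flavonol:enzyme molar ratios of 0:1, 40:1 and 80:1. Each spectrum was averaged over three scans under constant nitrogen flush, and the buffer signal was subtracted. Experiments were done in triplicate.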
# [6] = target: T1, α-glucosidase; experiment: Reversibility, plots of v vs. [α-glucosidase]; format: biochemical; conditions: myricetin 0–6.25 × 10^−5 mol L^−1, c(pNPG) = 3.13 × 10^−4 mol L^−1
# [7] = clinically used antidiabetic drugs
# [8] = natural α-glucosidase inhibitors
# [9] = molar ratio of myricetin to α-glucosidase 40 : 1
# [10] = molar ratio of myricetin to α-glucosidase 80 : 1
# T1 sequence (P53341 whole entry): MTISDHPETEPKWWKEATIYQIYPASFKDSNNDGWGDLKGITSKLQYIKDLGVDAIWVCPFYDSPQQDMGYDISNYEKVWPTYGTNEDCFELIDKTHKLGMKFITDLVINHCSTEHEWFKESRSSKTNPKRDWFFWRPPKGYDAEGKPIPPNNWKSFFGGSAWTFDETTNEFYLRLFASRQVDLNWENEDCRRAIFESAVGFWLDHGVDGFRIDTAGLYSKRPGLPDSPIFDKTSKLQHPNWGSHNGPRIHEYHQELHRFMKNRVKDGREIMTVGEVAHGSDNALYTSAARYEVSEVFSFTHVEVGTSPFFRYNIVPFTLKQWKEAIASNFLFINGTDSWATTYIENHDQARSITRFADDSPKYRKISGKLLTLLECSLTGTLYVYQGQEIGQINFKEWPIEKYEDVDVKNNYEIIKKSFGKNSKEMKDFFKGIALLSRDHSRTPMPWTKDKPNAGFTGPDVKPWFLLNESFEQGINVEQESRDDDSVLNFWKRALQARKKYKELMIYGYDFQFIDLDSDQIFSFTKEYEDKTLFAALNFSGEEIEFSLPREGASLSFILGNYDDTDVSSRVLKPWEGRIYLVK
# Sequence of Saccharomyces cerevisiae α-glucosidase (P53341 whole entry): as above
"Ksv, Stern–Volmer quenching constant ([3]; 298 K)","n, number of binding sites per protein molecule ([3]; 298 K)",ΔG° free energy change ([3]; 298 K) [kJ/mol],"Ksv, Stern–Volmer quenching constant ([3]; 304 K)","n, number of binding sites per protein molecule ([3]; 304 K)",ΔG° free energy change ([3]; 304 K) [kJ/mol],"n, number of binding sites per protein molecule ([3]; 310 K)",ΔG° free energy change ([3]; 310 K) [kJ/mol],ΔH° enthalpy change [3] [kJ/mol],ΔS° entropy change [3] [J mol^−1K^−1],Inhibitory type [4],Structure (SMILES),"type of α-glucosidase inhibition (reported) [1, 7]","type of α-glucosidase inhibition (reported) [1, 8]",also measured
–,–,–,–,–,–,–,–,–,–,–,OCCN1C[C@H](O)[C@@H](O)[C@H](O)[C@H]1CO [miglitol],competitive inhibitors,–,–
–,–,–,–,–,–,–,–,–,–,–,OCC(CO)N[C@H]1C[C@](O)(CO)[C@@H](O)[C@H](O)[C@H]1O [voglibose],competitive inhibitors,–,–
11.42 ± 0.06 ×10^4 L mol^−1,0.97 ± 0.01,-29.07 ± 0.03,11.20 ± 0.06 ×10^4 L mol^−1,0.99 ± 0.01,-29.40 ± 0.03,1.01 ± 0.01,-29.74 ± 0.04,-12.23 ± 0.98,56.51 ± 3.27,Mixed-type,O=c1c(O)c(-c2ccc(O)c(O)c2)oc2cc(O)cc(O)c12 [quercetin],–,–,inhibition of the activity of α-glucosidase [2]: approximately 75%
–,–,–,–,–,–,–,–,–,–,–,O=c1c(-c2ccc(O)cc2)coc2cc(O)cc(O)c12 [genistein],–,mixed-type,–
–,–,–,–,–,–,–,–,–,–,–,O=c1c(O)c(-c2ccccc2)oc2cc(O)cc(O)c12 [galangin],–,mixed-type,–
–,–,–,–,–,–,–,–,–,–,–,O=c1c(O)c(-c2ccc(O)cc2O)oc2cc(O)cc(O)c12 [morin],–,mixed-type,–
9.91 ± 0.08 ×10^4 L mol^−1,0.87 ± 0.01,-29.03 ± 0.03,8.81 ± 0.05 ×10^4 L mol^−1,0.93 ± 0.01,-29.42 ± 0.01,0.98 ± 0.01,-29.80 ± 0.02,-9.71 ± 0.99,64.84 ± 3.25,Mixed-type,O=c1c(O)c(-c2ccc(O)cc2)oc2cc(O)cc(O)c12 [kaempferol],–,–,"inhibition of the activity of α-glucosidase [2]: approximately 60%; Ksv, Stern–Volmer quenching constant ([3]; 310 K): 8.04 ± 0.02 ×10^4 L mol^−1"
14.26 ± 0.03 ×10^4 L mol^−1,0.99 ± 0.01,-29.34 ± 0.05,13.81 ± 0.04 ×10^4 L mol^−1,1.04 ± 0.01,-29.60 ± 0.04,1.06 ± 0.01,-29.87 ± 0.04,-16.16 ± 0.57,44.22 ± 1.17,Mixed-type,O=c1c(O)c(-c2cc(O)c(O)c(O)c2)oc2cc(O)cc(O)c12 [myricetin],–,–,"random coil percentage of α-glucosidase [5, 9]: 28.0%; α-helix content of α-glucosidase [5, 9]: 17.6%; β-sheet proportion of α-glucosidase [5, 9]: 45.7%; β-turn content of α-glucosidase [5, 9]: 8.7%; random coil percentage of α-glucosidase [5, 10]: 28.2%; α-helix content of α-glucosidase [5, 10]: 15.5%; β-sheet proportion of α-glucosidase [5, 10]: 49.9%; β-turn content of α-glucosidase [5, 10]: 6.4%; reversibility of inhibition [6]: reversible inhibitor; Ksv, Stern–Volmer quenching constant ([3]; 310 K): 13.05 ± 0.03 ×10^4 L mol^−1"
–,–,–,–,–,–,–,–,–,–,–,O=c1cc(-c2ccc(O)c(O)c2)oc2cc(O)cc(O)c12 [luteolin],–,mixed-type,–
–,–,–,–,–,–,–,–,–,–,Competitive,"C[C@H]1O[C@H](O[C@H]2[C@H](O)[C@@H](O)[C@@H](O[C@H]3[C@H](O)[C@@H](O)C(O)O[C@@H]3CO)O[C@@H]2CO)[C@H](O)[C@@H](O)[C@@H]1N[C@H]1C=C(CO)[C@@H](O)[C@H](O)[C@H]1O (stereo partly drawn) [acarbose, reference compound]",competitive inhibitors,–,–
